The target in data set [1] is T1, Fatty-acid amide hydrolase 1 (Rattus norvegicus) (UniProt P97612).
T1 sequence (whole entry): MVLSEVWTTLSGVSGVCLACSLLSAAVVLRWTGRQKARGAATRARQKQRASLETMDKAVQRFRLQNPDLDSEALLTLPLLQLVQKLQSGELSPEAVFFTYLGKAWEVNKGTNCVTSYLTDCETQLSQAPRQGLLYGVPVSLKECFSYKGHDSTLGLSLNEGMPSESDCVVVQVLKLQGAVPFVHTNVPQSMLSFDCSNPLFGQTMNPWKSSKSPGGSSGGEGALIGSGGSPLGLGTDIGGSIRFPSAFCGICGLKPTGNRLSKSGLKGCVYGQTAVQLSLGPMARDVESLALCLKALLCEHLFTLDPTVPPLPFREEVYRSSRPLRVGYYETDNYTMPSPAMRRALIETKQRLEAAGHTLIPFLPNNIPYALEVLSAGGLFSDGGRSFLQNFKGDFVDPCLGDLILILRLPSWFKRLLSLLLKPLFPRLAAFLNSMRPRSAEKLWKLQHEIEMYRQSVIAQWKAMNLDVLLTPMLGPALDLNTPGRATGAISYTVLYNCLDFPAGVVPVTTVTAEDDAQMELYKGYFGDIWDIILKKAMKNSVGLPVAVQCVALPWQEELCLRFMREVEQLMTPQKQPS
As to the kind of experiment: In vivo inhibition of FAAH in CFA induced Sprague-Dawley rat plasma assessed as elevation of PEA level at 1 mg/kg, po measured for 1 to 24 hrs. The data set is classed as functional, organism-based. The following applies: time 1-24 hrs.

Data set [2] deals with T1, Fatty-acid amide hydrolase 1 (Rattus norvegicus). As to the kind of experiment: In vivo inhibition of FAAH in CFA induced Sprague-Dawley rat brain assessed as elevation of NAE level at 0.1 to 10 mg/kg, po. The data set is classed as functional, organism-based. The following applies: dose 0.1-10 mg/kg. The essentials:
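Lipid (NAE) levels in rat brain and plasma measured by LC/MS after oral dosing in CFA rats; n = 3 rats/group. Time-course samples taken at 1, 2, 4, 8, 24 h after 1 mg/kg.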

The nature of data set [3]: Tmax in rat at 5 mg/kg, po measured upto 24 hrs by LC/MS analysis. The following applies: in vivo. Format: ADME, organism-based.
The nature of data set [4]: Brain concentration in CFA induced Sprague-Dawley rat at 0.1 mg/kg, po by LC/MS analysis. Format: ADME, organism-based. The following applies: in vivo, read-out: Ct.
The test system of another data set is Mus musculus. As to the kind of experiment: In vivo inhibition of rhodamine-azide tagged FAAH expressed in mouse brain at 1 mg/kg, po by CC-ABPP method based in-gel fluorescence scanning analysis. The data set is classed as functional, organism-based.
Data set [5] has as its target T2, Fatty-acid amide hydrolase 1 (Mus musculus) (UniProt O08914).
T2 sequence (whole entry): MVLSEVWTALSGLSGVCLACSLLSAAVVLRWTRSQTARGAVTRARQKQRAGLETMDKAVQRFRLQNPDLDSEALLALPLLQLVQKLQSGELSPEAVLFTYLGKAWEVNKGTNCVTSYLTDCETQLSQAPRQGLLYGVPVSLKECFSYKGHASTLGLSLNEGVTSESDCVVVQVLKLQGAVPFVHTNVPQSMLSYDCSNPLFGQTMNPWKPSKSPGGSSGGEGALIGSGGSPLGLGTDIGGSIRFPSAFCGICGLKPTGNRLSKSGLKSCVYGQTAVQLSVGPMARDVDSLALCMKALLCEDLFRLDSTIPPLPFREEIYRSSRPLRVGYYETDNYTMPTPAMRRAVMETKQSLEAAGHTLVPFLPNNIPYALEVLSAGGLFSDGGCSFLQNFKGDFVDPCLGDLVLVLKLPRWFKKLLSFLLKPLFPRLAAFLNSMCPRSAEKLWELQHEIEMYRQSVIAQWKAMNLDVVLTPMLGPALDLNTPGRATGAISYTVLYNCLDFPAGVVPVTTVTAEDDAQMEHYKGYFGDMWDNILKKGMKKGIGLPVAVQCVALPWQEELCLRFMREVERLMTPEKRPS
As to the kind of experiment: Inhibition of FAAH in mouse brain at 100 uM in presence of FP-rhodamine by competitive activity-based protein profiling method. The data set is classed as tissue-based. An outline of the steps: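 Competitive ABPP on human and mouse brain, liver and heart proteomes (membrane and soluble fractions), exposed to compound at 10 or 100 μM or to DMSO. Serine hydrolases were then labeled with FP-rhodamine. Gels were read by fluorescence scanning, and loss of band labeling (FAAH or other hydrolases by kDa) was judged.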

The nature of data set [6]: Ratio of drug concentration in CFA induced Sprague-Dawley rat brain to plasma at 0.1 to 10 mg/kg, po by LC/MS analysis. The data set is classed as ADME, organism-based. The following applies: brain and plasma, dose 0.1-10 mg/kg. An outline of the steps: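 Male Sprague-Dawley rats (200–250 g) received 150 μl CFA (1 mg/ml suspension in mineral oil) into the plantar hind paw. On day 5 they were dosed orally at 0.003–10 mg/kg as a nanocrystalline suspension in 2% polyvinylpyrrolidone/0.15% SDS in H₂O at 10 ml/kg. Drug levels were measured in brain tissue and plasma in the dose-response study, where PWTs were read at 4 h post-dose.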

Data set [7] deals with Rattus norvegicus. Description: Antihyperalgesic activity in MIA induced Sprague-Dawley rat assessed as increased joint compression thresholds at 3 mg/kg, po administered once daily for 3 consecutive days and measured after 2 to 4 hrs. Format: functional, organism-based. The following applies: time 3.0 day. The essentials:
(§1)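 Male Sprague-Dawley rats (220–270 g), isoflurane-anesthetized, given 2 mg MIA in 0.9% saline (50 μl) intra-articular into the knee. From day 14, oral dosing at 10 ml/kg once daily for 3 days in 4% 2-hydroxypropyl-β-cyclodextrin/1% ethanol in 0.01 M HCl. Celecoxib 30 mg/kg in 0.5% methylcellulose twice daily. Joint compression threshold by digital Randall-Selitto at 2 and 4 h postdose on days 1 and 3; n = 10/group.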

The target in data set [8] is T1, Fatty-acid amide hydrolase 1 (Rattus norvegicus). Description: In vivo inhibition of FAAH in CFA induced Sprague-Dawley rat plasma at 1 mg/kg, po measured for 1 to 24 hrs. The conditions noted are these: time 1-24 hrs. Format: functional, organism-based.
Data set [9] shares this target. Description: In vivo inhibition of FAAH in CFA induced Sprague-Dawley rat WBC at 0.1 to 10 mg/kg, po relative to control. Format: functional, organism-based. The conditions noted are these: dose 0.1-10 mg/kg. The essentials: (§2)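 Brain and blood leukocyte membrane fractions from CFA rats after oral dosing. FAAH activity measured with 3H-labeled AEA substrate, quantifying released 3H-ethanolamine; n = 3 rats/group. Time course sampled at 1, 2, 4, 8, 24 h after 1 mg/kg.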

Data set [10] shares this target. Description: In vivo inhibition of FAAH in CFA induced Sprague-Dawley rat brain at 1 mg/kg, po measured for 1 to 24 hrs. Format: functional, organism-based. The following applies: time 1-24 hrs. An outline of the steps: as §2
The subject of data set [11] is Rattus norvegicus. Description: Antihyperalgesic activity in MIA induced Sprague-Dawley rat assessed as reduction in mechanical allodynia at 3 mg/kg, po administered for 1 day and measured after 2 to 4 hrs. The data set is classed as functional, organism-based. An outline of the steps:
as §1

The nature of data set [12]: Oral bioavailability in dog. The data set is classed as ADME, organism-based, Canis lupus familiaris. The following applies: in vivo.
Data set [13] concerns Rattus norvegicus. Description: Antihyperalgesic activity in CFA induced Sprague-Dawley rat assessed as inhibition of mechanical allodynia at 1 mg/kg, po measured for 1 to 24 hrs by von frey test. Format: functional, organism-based. The following applies: time 1-24 hrs. An outline of the steps:
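Male Sprague-Dawley rats (200–250 g) given 150 μl CFA (1 mg/ml in mineral oil) intraplantar in the hind paw. Mechanical paw withdrawal thresholds read with Von Frey hairs on day 5 postinjection. Dosed orally as nanocrystalline suspension in 2% polyvinylpyrrolidone/0.15% SDS in water, 10 ml/kg. PWTs taken 4 h postdose for dose-response, or at 1, 2, 4, 8, 24 h for time course.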

Each structure is given as a SMILES string. The source made the active and inactive calls.

On to `O=C(Nc1cccnn1)N1CCC(=Cc2cccc(Oc3ccc(C(F)(F)F)cn3)c2)CC1`, for which the inhibition entry (in data set [1]; in data set [2]; in the data set on Mus musculus; in data set [5]; in data set [8]; in [10]) was “Active” throughout. Besides, the time to peak (Tmax) in data set [3] amounted to 2 h. Further, in [4], the concentration was found to be 38.9 nM. The Kp in data set [6] stood at 1.3. The outcome with Rattus norvegicus [7], with Rattus norvegicus [11] and in the data set with Rattus norvegicus [13] was Active. Besides, the inhibition in [9] came to 98%. In [12], the bioavailability amounted to 58%.
